Data set [1] is filed under the species Homo sapiens. As to the kind of experiment: Selectivity ratio of IC50 for JAK1/JAK3 in human PBMC assessed as decrease in IL2-induced STAT5 phosphorylation in CD3+ T cells to IC50 for TYK2 JH2 domain in human PBMC assessed as decrease in IFNalpha-induced STAT5 phosphorylation. It counts as cell-based. The settings on record: tested as the 2H-labelled form. A digest of the protocol: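 Human PBMC were stimulated with IL-2 (JAK1/JAK3) or IFNα (TYK2), and STAT5 phosphorylation in CD3⁺ T-cells was the end point. The ratio is IL-2 IC50 over IFNα IC50, with means from at least three separate experiments.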

The species named for data set [2] is Homo sapiens. Description: Selectivity ratio of IC50 for JAK2 in GM-CSF-stimulated human TF-1 cells to IC50 for TYK2 JH2 domain in human PBMC assessed as decrease in IFNalpha-induced STAT5 phosphorylation. Conditions: tested as the 2H-labelled form.
Data set [3] is filed under the species Homo sapiens. Description: Selectivity ratio of IC50 for c-kit (unknown origin) to IC50 for His-tagged recombinant human TYK2 pseudokinase JH2 domain (575-869 residues) incubated for 1 hr by HTRF assay. Conditions: tested as the 2H-labelled form. Background: TR-FRET usually uses a lanthanide donor and a delayed reading to cut background.
Data set [4] addresses JAK1/TYK2 (Homo sapiens, UniProt P23458+P29597). As to the kind of experiment: Inhibition of JAK1/TYK2 in human Kit225 T cells assessed as inhibition of STAT phosphorylation by luciferase reporter assay. It counts as cell-based. A digest of the protocol: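 T-cells carrying a stably integrated STAT-dependent luciferase reporter were stimulated with IFNα or IL-23 to measure TYK2/JAK1-dependent signalling. Dose–response curves gave IC50.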
In general terms: A reporter such as luciferase makes a cellular process visible.

Data set [5] addresses Non-receptor tyrosine-protein kinase TYK2 (Homo sapiens, UniProt P29597). Description: Inhibition of TYK2 in human whole blood assessed as decrease in IFNalpha-induced STAT5 phosphorylation preincubated for 1 hr followed by stimulation with IFN-alpha for 15 mins by fluorescence analysis. It counts as tissue-based. In a few lines: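 Human whole blood stimulated with IFNα; STAT5 phosphorylation was read in cells by staining and flow cytometry. IC50 from dose–response; mean of at least three experiments.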

The target in data set [6] is Non-receptor tyrosine-protein kinase TYK2 (Mus musculus, UniProt Q9R117). Description: Inhibition of TYK2 in mouse whole blood assessed as decrease in IFNalpha-induced STAT1 phosphorylation preincubated for 1 hr followed by stimulation with IFN-alpha for 15 mins by fluorescence analysis. It is filed as tissue-based. In a few lines: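 Mouse whole blood stimulated with IFNα; STAT1 phosphorylation was measured by cellular staining and flow cytometry. Read as IC50.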
Non-receptor tyrosine-protein kinase TYK2 (Mus musculus, UniProt Q9R117), sequence (Q9R117 whole entry): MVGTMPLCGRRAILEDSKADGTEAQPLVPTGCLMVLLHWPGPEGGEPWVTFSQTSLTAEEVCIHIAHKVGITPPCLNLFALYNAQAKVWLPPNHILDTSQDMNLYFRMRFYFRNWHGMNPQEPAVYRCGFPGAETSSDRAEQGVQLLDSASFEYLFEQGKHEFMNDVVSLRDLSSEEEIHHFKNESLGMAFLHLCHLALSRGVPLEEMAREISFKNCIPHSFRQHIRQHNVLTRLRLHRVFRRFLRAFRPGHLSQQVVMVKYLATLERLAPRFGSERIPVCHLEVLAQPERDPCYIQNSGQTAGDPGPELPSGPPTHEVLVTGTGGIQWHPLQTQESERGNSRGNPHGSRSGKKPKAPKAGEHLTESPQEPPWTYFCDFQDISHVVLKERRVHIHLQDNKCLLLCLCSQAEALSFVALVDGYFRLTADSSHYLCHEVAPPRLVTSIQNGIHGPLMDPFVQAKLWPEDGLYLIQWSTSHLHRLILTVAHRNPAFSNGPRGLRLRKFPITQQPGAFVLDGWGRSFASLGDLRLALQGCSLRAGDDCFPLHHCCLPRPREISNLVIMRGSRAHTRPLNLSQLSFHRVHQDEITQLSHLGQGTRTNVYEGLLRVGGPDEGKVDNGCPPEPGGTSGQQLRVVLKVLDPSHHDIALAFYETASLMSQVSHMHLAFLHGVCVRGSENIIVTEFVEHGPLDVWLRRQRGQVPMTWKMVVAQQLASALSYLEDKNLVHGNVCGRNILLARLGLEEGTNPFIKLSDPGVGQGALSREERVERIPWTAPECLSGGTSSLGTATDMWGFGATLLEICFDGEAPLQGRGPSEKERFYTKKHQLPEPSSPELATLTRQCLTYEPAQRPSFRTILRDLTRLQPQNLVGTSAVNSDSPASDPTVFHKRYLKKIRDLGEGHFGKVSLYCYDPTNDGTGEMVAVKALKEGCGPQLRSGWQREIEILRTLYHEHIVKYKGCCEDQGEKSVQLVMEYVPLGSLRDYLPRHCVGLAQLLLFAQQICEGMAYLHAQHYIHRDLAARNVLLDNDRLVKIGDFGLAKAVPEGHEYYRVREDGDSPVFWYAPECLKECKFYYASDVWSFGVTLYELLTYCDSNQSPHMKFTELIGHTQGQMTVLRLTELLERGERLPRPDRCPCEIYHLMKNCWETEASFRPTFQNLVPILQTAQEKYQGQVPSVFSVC

Data set [7] in a line: Metabolic stability in mouse liver microsomes assessed as compound remaining incubated for 10 mins. It is filed as ADME, Microsome. Conditions: read-out: Stability. In a few lines: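 Mouse liver microsomal stability, reported as percent of parent remaining after a 10 min incubation. Values are means of at least three experiments unless otherwise noted.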
(Liver microsomes are vesicles of endoplasmic reticulum, rich in cytochrome P450 enzymes.)

The nature of data set [8]: Permeability coefficient, Kp across apical to basolateral side in human Caco2 cells. It is filed as ADME, cell-based. Conditions: Caco-2, read-out: permeability. In a few lines: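 Caco-2 monolayer permeability measured in both directions, apical-to-basal and basal-to-apical, reported as Pc in nm/s. An efflux ratio was calculated from the two directions.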
The target in data set [9] is Voltage-gated inwardly rectifying potassium channel KCNH2 (Homo sapiens, UniProt Q12809). Description: Inhibition of human ERG by in vitro ion channel flux assay.
Voltage-gated inwardly rectifying potassium channel KCNH2, sequence (Q12809 whole entry): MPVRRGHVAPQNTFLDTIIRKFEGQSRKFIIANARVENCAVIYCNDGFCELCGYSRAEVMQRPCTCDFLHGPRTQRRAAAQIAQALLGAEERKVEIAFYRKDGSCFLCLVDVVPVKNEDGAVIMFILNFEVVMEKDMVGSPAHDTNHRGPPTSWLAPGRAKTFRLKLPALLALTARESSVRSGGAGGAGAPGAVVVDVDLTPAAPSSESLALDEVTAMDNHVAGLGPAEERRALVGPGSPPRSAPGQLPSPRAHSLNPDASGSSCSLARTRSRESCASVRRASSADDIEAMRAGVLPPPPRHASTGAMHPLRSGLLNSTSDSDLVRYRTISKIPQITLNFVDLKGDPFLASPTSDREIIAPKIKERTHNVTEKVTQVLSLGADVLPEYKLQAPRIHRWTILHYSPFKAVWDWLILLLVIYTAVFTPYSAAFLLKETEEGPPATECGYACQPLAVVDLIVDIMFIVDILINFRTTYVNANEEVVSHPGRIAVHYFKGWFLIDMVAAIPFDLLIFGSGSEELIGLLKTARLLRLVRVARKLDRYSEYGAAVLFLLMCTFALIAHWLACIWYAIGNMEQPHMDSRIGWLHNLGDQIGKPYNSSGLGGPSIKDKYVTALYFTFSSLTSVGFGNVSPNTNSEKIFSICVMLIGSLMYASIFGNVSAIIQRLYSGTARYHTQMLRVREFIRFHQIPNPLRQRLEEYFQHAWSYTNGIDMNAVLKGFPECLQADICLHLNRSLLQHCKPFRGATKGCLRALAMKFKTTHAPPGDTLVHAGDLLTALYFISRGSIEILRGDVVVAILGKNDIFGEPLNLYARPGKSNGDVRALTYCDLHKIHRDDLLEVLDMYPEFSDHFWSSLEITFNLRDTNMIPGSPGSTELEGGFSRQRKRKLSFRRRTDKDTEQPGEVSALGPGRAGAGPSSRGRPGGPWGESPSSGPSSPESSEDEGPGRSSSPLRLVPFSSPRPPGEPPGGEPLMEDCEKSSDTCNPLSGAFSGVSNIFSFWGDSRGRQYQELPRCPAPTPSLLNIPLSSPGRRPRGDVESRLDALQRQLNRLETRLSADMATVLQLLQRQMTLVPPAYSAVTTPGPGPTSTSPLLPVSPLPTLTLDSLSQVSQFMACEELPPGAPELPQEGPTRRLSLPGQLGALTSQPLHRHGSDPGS
Data set [10] deals with Mus musculus. As to the kind of experiment: Protection against IL23-induced acanthosis in C57BL/6 mouse assessed as reduction in ear swelling compound dosed orally via gavage bid for 9 days with first dose given prior to first IL23 challenge and twice a day thereafter by caliper method. It is filed as functional, organism-based. The settings on record: tested as the 2H-labelled form.

In data set [11] the test system is Mus musculus. As to the kind of experiment: Protection against IL23-induced acanthosis C57BL/6 mouse assessed as reduction in ear swelling at 15 mg/kg, po via gavage bid for 9 days with first dose given prior to first IL23 challenge and twice a day thereafter by caliper method. It is filed as functional, organism-based. Conditions: tested as the 2H-labelled form.

Data set [12] concerns Mus musculus. Description: Protection against IL23-induced acanthosis C57BL/6 mouse assessed as reduction in ear swelling at 30 mg/kg, po via gavage bid for 9 days with first dose given prior to first IL23 challenge and twice a day thereafter by caliper method. The settings on record: tested as the 2H-labelled form. It counts as functional, organism-based.
Data set [13] relates to Mus musculus. As to the kind of experiment: Protection against IL23-induced acanthosis C57BL/6 mouse assessed as inhibition in epidermal hyperplasia compound dosed orally via gavage bid for 9 days with first dose given prior to first IL23 challenge and twice a day thereafter by H and E staining based analysis. It counts as functional, organism-based. Conditions: tested as the 2H-labelled form. In a few lines: (§1)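 IL-23 was injected intradermally and repeatedly into mouse ears. Compound was dosed orally twice daily for 9 days in EtOH:TPGS:PEG300 (5:5:90), at 7.5, 15 or 30 mg/kg. Histological scoring covered epidermal hyperplasia and inflammatory infiltration. Eight mice per group; means ± SEM; one-way ANOVA.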

The test system of data set [14] is Mus musculus. Description: Protection against IL23-induced acanthosis C57BL/6 mouse assessed as inhibition of inflammatory cellular infiltration compound dosed orally via gavage bid for 9 days with first dose given prior to first IL23 challenge and twice a day thereafter by H and E staining based analysis. It counts as functional, organism-based. The settings on record: tested as the 2H-labelled form. In a few lines: (§2)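 IL-23 was injected intradermally into mouse ears repeatedly to drive acanthosis. Test agent was given orally twice daily for 9 days at 7.5, 15 or 30 mg/kg in EtOH:TPGS:PEG300 (5:5:90), with an anti-IL-23 adnectin as positive control. Epidermal hyperplasia and cellular infiltration were scored histologically. Eight mice per group; means ± SEM; one-way ANOVA.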

Data set [15] has as its system Mus musculus. As to the kind of experiment: Protection against IL23-induced acanthosis C57BL/6 mouse assessed as inhibition in epidermal hyperplasia at 30 mg/kg, po via gavage bid for 9 days with first dose given prior to first IL23 challenge and twice a day thereafter by H and E staining based analysis. It counts as functional, organism-based. Conditions: tested as the 2H-labelled form. In a few lines: as §1

The subject of data set [16] is Mus musculus. Description: Protection against IL23-induced acanthosis C57BL/6 mouse assessed as inhibition of inflammatory cellular infiltration at 30 mg/kg, po via gavage bid for 9 days with first dose given prior to first IL23 challenge and twice a day thereafter by H and E staining based analysis. It counts as functional, organism-based. Conditions: tested as the 2H-labelled form. In a few lines:
as §2

In data set [17] the test system is Mus musculus. Description: Protection against IL23-induced acanthosis C57BL/6 mouse assessed as inhibition in IL-17A mRNA expression in ear skin compound dosed orally via gavage bid for 9 days with first dose given prior to first IL23 challenge and twice a day thereafter by qRT-PCR analysis. It counts as functional, organism-based. The settings on record: tested as the 2H-labelled form. In a few lines:
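Mice given repeated intradermal IL-23 injections into the ears to induce acanthosis. Oral dosing twice daily for 9 days at 7.5, 15 or 30 mg/kg in 5:5:90 EtOH:TPGS:PEG300 vehicle; anti-IL-23 adnectin served as positive control. Skin biopsies analysed by quantitative PCR for IL-17A expression. Eight mice per group; means ± SEM; one-way ANOVA.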

For data set [18], the system named is Mus musculus. As to the kind of experiment: Protection against IL23-induced acanthosis C57BL/6 mouse assessed as inhibition in IL-21 mRNA expression in ear skin compound dosed orally via gavage bid for 9 days with first dose given prior to first IL23 challenge and twice a day thereafter by qRT-PCR analysis. It counts as functional, organism-based. The settings on record: tested as the 2H-labelled form. A digest of the protocol:
(§3)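 IL-23 was injected intradermally and repeatedly into mouse ears to induce psoriasis-like acanthosis. Compound was given orally twice daily for 9 days in EtOH:TPGS:PEG300 (5:5:90), at 7.5, 15 and 30 mg/kg. Skin biopsies were analysed for cytokine transcripts (IL-17A, IL-21, IL-12/IL-23 subunits) by quantitative PCR. Eight mice per group.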

Data set [19] relates to Mus musculus. As to the kind of experiment: Protection against IL23-induced acanthosis C57BL/6 mouse assessed as inhibition in IL-12 mRNA expression in ear skin compound dosed orally via gavage bid for 9 days with first dose given prior to first IL23 challenge and twice a day thereafter by qRT-PCR analysis. It is filed as functional, organism-based. The settings on record: tested as the 2H-labelled form. In a few lines:
as §3

In data set [20] the test system is Mus musculus. Description: Protection against IL23-induced acanthosis C57BL/6 mouse assessed as inhibition in IL-23 mRNA expression in ear skin compound dosed orally via gavage bid for 9 days with first dose given prior to first IL23 challenge and twice a day thereafter by qRT-PCR analysis. It counts as functional, organism-based. The settings on record: tested as the 2H-labelled form. In a few lines: as §3

In data set [21] the target is JAK3/JAK1 (Homo sapiens, UniProt P23458+P52333). Description: Inhibition of JAK1/JAK3 in human PBMC assessed as decrease in IL2-induced STAT5 phosphorylation in CD3+ T cells preincubated for 1 hr followed by stimulation with IL2 for 15 mins by flow cytometry. It counts as cell-based. In a few lines: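 Human cytokine signalling assay: IL-2 stimulation (JAK1/JAK3), with STAT5 phosphorylation in CD3⁺ T-cells measured as the end point. Read as IC50; mean of at least three separate experiments.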
JAK3/JAK1, sequence (P23458 whole entry, one chain of several): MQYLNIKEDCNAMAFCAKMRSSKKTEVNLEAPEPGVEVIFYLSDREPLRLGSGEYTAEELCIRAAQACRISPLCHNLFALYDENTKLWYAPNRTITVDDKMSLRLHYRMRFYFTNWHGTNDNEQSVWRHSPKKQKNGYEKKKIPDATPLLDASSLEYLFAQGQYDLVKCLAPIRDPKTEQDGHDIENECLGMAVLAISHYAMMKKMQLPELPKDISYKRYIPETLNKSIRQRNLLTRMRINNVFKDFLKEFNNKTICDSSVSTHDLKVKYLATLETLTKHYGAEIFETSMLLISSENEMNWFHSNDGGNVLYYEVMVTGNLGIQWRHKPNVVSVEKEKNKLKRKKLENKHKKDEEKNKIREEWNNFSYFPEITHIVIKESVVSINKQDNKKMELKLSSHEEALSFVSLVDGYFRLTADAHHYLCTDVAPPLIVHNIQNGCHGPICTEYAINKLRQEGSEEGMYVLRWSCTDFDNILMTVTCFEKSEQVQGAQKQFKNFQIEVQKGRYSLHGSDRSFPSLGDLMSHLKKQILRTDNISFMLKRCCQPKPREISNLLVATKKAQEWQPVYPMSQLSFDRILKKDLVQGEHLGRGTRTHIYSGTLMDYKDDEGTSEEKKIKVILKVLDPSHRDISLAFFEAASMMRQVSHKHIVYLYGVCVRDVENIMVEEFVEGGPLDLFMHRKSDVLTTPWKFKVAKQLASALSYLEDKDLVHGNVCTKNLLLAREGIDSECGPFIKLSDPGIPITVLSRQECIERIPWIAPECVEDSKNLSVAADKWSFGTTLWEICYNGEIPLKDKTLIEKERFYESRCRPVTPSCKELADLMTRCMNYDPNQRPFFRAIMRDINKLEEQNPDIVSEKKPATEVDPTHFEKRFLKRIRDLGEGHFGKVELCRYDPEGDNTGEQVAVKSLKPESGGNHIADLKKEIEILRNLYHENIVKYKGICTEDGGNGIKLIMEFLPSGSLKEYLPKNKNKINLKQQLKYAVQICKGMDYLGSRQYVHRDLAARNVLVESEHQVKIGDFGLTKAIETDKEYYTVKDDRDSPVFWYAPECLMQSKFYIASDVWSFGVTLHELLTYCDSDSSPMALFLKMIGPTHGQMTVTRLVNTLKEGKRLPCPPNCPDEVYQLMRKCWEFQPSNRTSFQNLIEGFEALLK

In data set [22] the target is T1, Tyrosine-protein kinase JAK3 (Homo sapiens, UniProt P52333).
T1 sequence (P52333 whole entry): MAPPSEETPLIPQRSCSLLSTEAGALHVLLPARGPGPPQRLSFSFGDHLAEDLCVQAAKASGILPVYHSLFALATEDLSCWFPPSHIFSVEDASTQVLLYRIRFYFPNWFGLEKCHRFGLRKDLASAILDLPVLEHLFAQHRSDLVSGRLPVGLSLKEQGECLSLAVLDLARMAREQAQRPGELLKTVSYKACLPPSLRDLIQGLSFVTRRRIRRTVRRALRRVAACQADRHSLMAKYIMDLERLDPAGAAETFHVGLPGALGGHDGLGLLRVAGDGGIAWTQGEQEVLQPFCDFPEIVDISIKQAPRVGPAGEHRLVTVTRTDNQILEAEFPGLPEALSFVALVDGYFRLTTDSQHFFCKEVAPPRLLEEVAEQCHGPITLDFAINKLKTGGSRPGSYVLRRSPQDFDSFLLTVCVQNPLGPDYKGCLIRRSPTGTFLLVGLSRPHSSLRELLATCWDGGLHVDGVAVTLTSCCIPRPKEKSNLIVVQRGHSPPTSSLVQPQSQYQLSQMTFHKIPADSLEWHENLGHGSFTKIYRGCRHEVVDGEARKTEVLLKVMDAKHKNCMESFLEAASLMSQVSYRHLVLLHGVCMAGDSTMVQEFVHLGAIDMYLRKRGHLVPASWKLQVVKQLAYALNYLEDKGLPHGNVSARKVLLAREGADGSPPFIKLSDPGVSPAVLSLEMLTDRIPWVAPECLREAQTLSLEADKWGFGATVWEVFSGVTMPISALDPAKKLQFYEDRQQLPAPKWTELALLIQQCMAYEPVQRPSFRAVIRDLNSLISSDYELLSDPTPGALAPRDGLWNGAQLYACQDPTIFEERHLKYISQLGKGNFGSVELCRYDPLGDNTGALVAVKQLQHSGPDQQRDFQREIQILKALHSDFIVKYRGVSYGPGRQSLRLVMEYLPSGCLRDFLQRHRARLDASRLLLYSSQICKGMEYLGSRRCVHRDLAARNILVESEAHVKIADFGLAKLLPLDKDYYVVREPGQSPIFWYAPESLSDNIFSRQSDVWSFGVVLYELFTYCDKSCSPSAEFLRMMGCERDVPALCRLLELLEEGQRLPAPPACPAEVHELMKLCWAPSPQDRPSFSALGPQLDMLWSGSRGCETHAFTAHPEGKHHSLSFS
As to the kind of experiment: Inhibition of fluorescein labeled probe binding to human recombinant JAK3 JH1 domain incubated for 1 hr by HTRF assay. In a few lines: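 HTRF competition binding assay: displacement of a fluorescent probe from human recombinant JAK3 JH1 domain. IC50 for 50% inhibition of HTRF signal derived by nonlinear regression.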

Data set [23] concerns the target Tyrosine-protein kinase JAK2 (Homo sapiens, UniProt O60674). As to the kind of experiment: Inhibition of JAK2 in GM-CSF-stimulated human TF-1 cells. It is filed as cell-based.

Active and inactive are the calls of the source. The rule behind the calls is not given here.

We go through four compounds from ChEMBL document CHEMBL4376812 (J Med Chem, 2019).

Usually IC50 stands for the midpoint of a concentration-inhibition curve.

JAK1/TYK2, sequence (P23458 whole entry): as the sequence (P23458 whole entry, one chain of several) above
JAK1/TYK2, sequence (P29597 whole entry): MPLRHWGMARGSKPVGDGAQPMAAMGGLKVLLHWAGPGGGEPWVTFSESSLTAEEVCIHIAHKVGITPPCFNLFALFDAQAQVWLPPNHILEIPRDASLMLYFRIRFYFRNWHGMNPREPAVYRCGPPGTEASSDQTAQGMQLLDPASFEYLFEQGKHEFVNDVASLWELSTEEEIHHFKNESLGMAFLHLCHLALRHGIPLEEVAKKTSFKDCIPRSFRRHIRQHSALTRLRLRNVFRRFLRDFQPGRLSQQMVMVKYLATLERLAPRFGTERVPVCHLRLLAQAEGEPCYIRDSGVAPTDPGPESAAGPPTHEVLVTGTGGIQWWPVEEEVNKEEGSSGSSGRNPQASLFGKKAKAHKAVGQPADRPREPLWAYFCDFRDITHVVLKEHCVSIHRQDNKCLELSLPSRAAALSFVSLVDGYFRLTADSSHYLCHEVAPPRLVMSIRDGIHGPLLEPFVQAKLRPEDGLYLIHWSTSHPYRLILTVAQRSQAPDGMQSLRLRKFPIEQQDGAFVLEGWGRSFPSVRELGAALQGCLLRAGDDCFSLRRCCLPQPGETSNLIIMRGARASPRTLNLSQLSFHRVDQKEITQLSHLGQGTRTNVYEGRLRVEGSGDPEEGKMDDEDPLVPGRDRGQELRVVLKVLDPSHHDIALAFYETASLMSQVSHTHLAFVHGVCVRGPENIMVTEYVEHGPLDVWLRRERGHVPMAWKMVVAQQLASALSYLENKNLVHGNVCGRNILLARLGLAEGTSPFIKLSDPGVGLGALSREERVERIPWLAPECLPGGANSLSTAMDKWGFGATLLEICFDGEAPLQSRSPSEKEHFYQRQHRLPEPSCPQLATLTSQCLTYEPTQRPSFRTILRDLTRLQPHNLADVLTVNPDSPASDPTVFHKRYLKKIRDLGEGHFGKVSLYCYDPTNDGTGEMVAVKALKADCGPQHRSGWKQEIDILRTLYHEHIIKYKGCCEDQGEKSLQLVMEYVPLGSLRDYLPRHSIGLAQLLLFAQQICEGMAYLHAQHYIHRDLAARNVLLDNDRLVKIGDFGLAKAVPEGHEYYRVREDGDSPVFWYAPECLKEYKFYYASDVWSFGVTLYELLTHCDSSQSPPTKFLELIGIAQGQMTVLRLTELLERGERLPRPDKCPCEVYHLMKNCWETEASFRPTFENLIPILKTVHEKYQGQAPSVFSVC
Non-receptor tyrosine-protein kinase TYK2 (Homo sapiens, UniProt P29597), sequence (P29597 whole entry): as above

For the compound `CNC(=O)c1nnc(Nc2ccccn2)cc1Nc1ccccc1S(C)(=O)=O`, the Ratio IC50 in [1] turned out to be 210; in [2], 270; in data set [3], 690.

As for `CNC(=O)c1cnc(Nc2ccc(C(F)(F)F)cn2)cc1Nc1cccc(-c2ncn(C)n2)c1OC`, the IC50 in data set [4] is 0.012 µM; in data set [5], 0.069 µM; in [6], 0.7 µM; in data set [9] it was 16 µM. In [7], the remaining at 10 min was determined as 78%. The Papp A→B in data set [8] was 1.6 ×10⁻⁶ cm/s.

As to `CNC(=O)c1nnc(NC(=O)C2CC2)cc1Nc1cccc(-c2ncn(C)n2)c1OC`, the Activity entry in data set [10], in [13], in [14], in [17], in data set [18] and in data set [19] was “Dose-dependent effect” each time. The Activity entry in data set [20] is “Dose-dependent effect”. For the same compound, the result in data set [11], in [12], in data set [15] and in [16] was Active.

As for `[2H]C([2H])([2H])NC(=O)c1nnc(Nc2ccccn2)cc1Nc1ccccc1S(C)(=O)=O`, the IC50 in [21] is 5.7 µM; in data set [22], above 10 µM; in data set [23], 2.7 µM.
